Legend:
Format in all cases: cell-based
[1] = target: T1, Muscarinic acetylcholine receptor M1 (Homo sapiens, UniProt P11229); assay: Displacement of [3H]-QNB/[3H]-NMS from human recombinant Muscarinic acetylcholine M1 receptor expressed in stable CHO cells after 90 mins by microbeta scintillation counting method
T1 sequence (P11229 whole entry): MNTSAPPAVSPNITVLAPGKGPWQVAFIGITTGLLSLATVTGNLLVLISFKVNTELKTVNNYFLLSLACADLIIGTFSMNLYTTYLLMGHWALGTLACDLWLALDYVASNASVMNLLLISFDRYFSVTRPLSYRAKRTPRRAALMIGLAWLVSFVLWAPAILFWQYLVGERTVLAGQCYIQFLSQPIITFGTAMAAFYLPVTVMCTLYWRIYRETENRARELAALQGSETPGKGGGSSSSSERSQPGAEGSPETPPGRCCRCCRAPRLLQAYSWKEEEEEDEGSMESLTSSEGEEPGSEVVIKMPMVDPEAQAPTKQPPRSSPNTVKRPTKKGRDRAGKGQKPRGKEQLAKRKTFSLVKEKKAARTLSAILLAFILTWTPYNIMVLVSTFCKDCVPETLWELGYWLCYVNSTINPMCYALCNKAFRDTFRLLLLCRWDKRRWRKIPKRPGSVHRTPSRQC
In short: (§1)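 Radioligand binding was run by the NIMH Psychoactive Drug Screening Program. Compounds were first screened at 10 μM. Those giving ≥50% binding were taken to full competition curves. Ki is reported as pKi from a sigmoidal curve fit of triplicate measurements in a single experiment; the error is the curve-fit error.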

[2] = target: 5-hydroxytryptamine receptor 1B (Homo sapiens, UniProt P28222); assay: Displacement of [3H]5-CT from human recombinant 5-HT1B receptor expressed in stable HEK cells after 90 mins by microbeta scintillation counting method; in short: as §1
Chain of 5-hydroxytryptamine receptor 1B (P28222 whole entry): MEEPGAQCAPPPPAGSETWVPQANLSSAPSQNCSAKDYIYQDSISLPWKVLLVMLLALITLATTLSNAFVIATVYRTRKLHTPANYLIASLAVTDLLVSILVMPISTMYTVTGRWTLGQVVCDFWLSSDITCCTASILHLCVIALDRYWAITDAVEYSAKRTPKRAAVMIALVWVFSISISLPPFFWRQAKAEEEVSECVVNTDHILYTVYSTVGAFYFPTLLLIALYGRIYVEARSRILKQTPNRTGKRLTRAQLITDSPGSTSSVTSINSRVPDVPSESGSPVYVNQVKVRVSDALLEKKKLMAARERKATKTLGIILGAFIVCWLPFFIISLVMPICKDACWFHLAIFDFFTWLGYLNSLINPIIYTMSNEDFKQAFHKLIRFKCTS

[3] = target: 5-hydroxytryptamine receptor 7 (Homo sapiens, UniProt P34969); assay: Displacement of [3H]-LSD from human recombinant 5-HT7 receptor expressed in stable HEK cells after 90 mins by microbeta scintillation counting method
Chain of 5-hydroxytryptamine receptor 7 (P34969 whole entry): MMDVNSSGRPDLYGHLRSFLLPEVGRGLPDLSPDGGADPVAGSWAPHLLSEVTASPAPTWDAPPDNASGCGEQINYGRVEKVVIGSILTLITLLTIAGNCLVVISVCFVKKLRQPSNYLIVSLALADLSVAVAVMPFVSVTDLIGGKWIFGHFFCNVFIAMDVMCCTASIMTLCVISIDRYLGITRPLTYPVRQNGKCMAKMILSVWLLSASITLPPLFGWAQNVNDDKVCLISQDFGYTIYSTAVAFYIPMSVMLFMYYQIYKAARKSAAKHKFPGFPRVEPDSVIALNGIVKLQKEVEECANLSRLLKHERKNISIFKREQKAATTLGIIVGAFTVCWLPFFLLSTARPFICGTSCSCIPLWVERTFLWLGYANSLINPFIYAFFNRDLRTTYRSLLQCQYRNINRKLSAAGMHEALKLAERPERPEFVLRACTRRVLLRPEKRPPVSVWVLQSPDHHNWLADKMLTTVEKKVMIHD
In short: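 Run by NIMH Psychoactive Drug Screening Program. Otherwise, competition binding curves are generated and pKi is taken from a sigmoidal curve fit. Data are either triplicate measurements within one experiment, with the error from the fit, or the mean of repeated experiments, each run in triplicate.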

[4] = target: T2, 5-hydroxytryptamine receptor 2C (Homo sapiens, UniProt P28335); assay: Displacement of [3H]-Mesulergine from human recombinant 5-HT2C receptor expressed in HEKT cells after 90 mins by microbeta scintillation counting method
T2 sequence (P28335 whole entry): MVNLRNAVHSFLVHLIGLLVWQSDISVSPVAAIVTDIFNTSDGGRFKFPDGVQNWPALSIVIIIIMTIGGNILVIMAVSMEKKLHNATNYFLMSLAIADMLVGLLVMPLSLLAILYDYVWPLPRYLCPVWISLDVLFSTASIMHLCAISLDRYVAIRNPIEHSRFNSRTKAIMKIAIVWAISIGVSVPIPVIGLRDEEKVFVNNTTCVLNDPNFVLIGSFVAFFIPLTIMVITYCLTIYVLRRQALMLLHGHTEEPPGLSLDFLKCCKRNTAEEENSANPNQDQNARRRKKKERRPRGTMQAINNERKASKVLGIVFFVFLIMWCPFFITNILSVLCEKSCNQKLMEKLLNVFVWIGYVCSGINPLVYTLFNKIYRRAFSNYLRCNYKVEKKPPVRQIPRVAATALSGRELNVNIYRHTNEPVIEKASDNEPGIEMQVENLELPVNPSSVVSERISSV
In short: (§2)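 Radioligand binding run by the NIMH Psychoactive Drug Screening Program. […] Otherwise Ki comes from sigmoidal curve fits of triplicate measurements in a single experiment, or is averaged over repeated experiments each run in triplicate.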

[5] = target: Histamine H2 receptor (Homo sapiens, UniProt P25021); assay: Displacement of [125I]-Iodoaminopotentidine from human recombinant histamine H2 receptor expressed in stable HEK cells after 90 mins by microbeta scintillation counting method; in short: as §2
Chain of Histamine H2 receptor (P25021 whole entry): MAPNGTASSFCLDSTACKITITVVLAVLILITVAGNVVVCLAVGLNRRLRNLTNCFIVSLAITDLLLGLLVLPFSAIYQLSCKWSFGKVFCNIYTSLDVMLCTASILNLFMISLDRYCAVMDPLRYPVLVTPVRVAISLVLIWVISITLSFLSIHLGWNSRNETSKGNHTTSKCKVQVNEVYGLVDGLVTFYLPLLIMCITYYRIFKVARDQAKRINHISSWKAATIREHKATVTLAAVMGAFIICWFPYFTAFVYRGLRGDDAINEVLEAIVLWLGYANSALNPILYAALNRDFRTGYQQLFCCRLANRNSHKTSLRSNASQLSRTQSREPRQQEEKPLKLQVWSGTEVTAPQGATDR

[6] = target: T3, Alpha-2B adrenergic receptor (Homo sapiens, UniProt P18089); assay: Displacement of [3H]-Rauwolscine from human recombinant adrenergic Alpha2B receptor expressed in HEKT cells after 90 mins by microbeta scintillation counting method; in short: as §1
T3 sequence (P18089 whole entry): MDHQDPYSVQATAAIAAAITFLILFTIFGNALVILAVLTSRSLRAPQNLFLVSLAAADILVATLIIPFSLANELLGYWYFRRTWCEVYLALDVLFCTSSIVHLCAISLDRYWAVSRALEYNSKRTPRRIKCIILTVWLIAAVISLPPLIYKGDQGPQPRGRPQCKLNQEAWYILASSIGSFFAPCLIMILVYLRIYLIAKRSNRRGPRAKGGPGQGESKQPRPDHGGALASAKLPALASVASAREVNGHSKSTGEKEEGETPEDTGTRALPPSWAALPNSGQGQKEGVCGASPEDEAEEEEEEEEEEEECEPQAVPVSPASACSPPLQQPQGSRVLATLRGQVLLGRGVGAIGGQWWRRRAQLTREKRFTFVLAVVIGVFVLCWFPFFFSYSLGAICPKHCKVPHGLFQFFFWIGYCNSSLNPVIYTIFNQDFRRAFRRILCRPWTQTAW

[7] = target: Histamine H4 receptor (Homo sapiens, UniProt Q9H3N8); assay: Displacement of [3H]-Histamine from human recombinant histamine H4 receptor expressed in HEKT cells at 10 uM after 90 mins by microbeta scintillation counting method relative to control; in short: as §2
Chain of Histamine H4 receptor (Q9H3N8 whole entry): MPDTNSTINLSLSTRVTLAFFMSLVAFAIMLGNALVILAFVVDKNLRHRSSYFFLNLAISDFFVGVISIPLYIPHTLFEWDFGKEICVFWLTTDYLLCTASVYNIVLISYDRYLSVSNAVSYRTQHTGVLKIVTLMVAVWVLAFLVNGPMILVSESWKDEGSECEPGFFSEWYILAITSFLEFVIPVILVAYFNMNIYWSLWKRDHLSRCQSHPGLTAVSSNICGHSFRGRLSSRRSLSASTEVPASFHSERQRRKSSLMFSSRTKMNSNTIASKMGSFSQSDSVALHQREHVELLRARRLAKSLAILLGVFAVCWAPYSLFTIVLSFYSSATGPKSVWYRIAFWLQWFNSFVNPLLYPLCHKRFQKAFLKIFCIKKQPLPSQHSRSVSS

[8] = target: Muscarinic acetylcholine receptor M3 (Homo sapiens, UniProt P20309); assay: Displacement of [3H]-QNB/[3H]-NMS from human recombinant Muscarinic acetylcholine M3 receptor expressed in stable CHO cells at 10 uM after 90 mins by microbeta scintillation counting method relative to control
Chain of Muscarinic acetylcholine receptor M3 (P20309 whole entry, looked up): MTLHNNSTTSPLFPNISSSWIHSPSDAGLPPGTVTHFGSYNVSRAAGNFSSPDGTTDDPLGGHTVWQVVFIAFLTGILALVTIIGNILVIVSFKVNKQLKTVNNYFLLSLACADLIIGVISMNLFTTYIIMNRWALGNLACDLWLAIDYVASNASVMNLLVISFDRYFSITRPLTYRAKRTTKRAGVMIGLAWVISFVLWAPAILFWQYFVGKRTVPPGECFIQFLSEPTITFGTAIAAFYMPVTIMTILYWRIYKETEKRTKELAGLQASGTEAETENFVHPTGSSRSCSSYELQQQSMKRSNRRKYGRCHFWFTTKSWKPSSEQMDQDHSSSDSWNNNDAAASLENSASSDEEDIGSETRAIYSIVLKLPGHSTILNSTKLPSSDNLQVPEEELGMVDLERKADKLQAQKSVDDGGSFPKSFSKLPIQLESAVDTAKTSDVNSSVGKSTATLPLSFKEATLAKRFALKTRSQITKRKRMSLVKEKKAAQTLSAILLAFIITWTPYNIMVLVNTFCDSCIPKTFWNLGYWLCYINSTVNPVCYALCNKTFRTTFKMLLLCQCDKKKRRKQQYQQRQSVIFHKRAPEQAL

[9] = target: D(3) dopamine receptor (Homo sapiens, UniProt P35462); assay: Displacement of [3H]-N-methylspiperone from human recombinant dopamine D3 receptor expressed in HEKT cells at 10 uM after 90 mins by microbeta scintillation counting method relative to control; in short: as §2
Chain of D(3) dopamine receptor (P35462 whole entry): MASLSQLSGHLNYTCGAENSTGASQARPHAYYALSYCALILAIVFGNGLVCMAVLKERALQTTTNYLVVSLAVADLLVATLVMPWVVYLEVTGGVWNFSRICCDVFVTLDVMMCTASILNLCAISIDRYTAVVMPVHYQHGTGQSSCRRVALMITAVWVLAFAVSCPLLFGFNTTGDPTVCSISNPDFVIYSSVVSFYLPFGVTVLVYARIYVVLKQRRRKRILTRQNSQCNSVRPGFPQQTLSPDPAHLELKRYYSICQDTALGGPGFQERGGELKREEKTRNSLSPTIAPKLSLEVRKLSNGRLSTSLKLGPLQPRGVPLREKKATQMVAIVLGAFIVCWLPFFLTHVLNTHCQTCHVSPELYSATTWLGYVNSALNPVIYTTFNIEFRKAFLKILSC

[10] = target: D(1B) dopamine receptor (Homo sapiens, UniProt P21918); assay: Displacement of [3H]-SCH23390 from human recombinant dopamine D5 receptor expressed in HEKT cells at 10 uM after 90 mins by microbeta scintillation counting method relative to control
Chain of D(1B) dopamine receptor (P21918 whole entry): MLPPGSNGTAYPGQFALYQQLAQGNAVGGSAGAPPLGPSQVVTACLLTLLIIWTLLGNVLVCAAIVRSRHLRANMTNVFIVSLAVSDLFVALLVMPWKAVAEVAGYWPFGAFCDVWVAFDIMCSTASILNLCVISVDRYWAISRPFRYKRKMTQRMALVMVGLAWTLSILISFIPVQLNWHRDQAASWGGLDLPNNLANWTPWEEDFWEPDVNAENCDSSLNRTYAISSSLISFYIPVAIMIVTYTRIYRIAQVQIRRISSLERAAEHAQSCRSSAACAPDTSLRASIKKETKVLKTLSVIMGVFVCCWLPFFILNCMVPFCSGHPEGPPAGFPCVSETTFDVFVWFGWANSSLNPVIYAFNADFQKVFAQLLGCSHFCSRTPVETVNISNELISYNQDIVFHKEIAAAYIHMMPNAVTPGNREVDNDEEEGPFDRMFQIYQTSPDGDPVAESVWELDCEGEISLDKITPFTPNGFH

| Structure (SMILES) | Ki [1] | Ki [2] | Ki ([3]; read-out: pKi (converted)) | Ki [4] | Ki [5] | Ki [6] | Ki ([3]; read-out: Ki) | inhibition [7] | inhibition [8] | inhibition [9] | inhibition [10] |
| --- | --- | --- | --- | --- | --- | --- | --- | --- | --- | --- | --- |
| CC[C@H]1c2ccccc2N(c2ccccc2)C[C@@]1(C)N (racemic) | > 10 µM | > 10 µM | 1 µM | 3.98 µM | > 10 µM | 0.398 µM | – | – | – | – | – |
| C[C@@]12CN(c3ccccc3)c3ccccc3[C@@H]1CCN2 (racemic) | > 10 µM | > 10 µM | – | > 10 µM | 2 µM | > 10 µM | 0.0063 µM | – | – | – | – |
| CC[C@H]1c2cc(C)ccc2OC[C@@]1(C)N (racemic) | > 10 µM | > 10 µM | > 10 µM | 2.51 µM | > 10 µM | > 10 µM | – | < 50% | < 50% | < 50% | < 50% |
| COc1cc(OC)c2c(c1)OC[C@@]1(C)NCC[C@@H]21 (racemic) | > 10 µM | > 10 µM | 1.26 µM | 1.58 µM | > 10 µM | > 10 µM | – | < 50% | < 50% | < 50% | < 50% |
| CC[C@H]1c2cc(OC)ccc2CC[C@@]1(C)N (racemic) | > 10 µM | > 10 µM | > 10 µM | 2.51 µM | > 10 µM | 5.01 µM | – | < 50% | < 50% | < 50% | < 50% |
